From ChEMBL document CHEMBL1124207, “Effect of the CH2NH and CH2NAc peptide bond isosteres on the antagonistic and histamine releasing activities of a luteinizing hormone-releasing hormone analogue” (1988)
In brackets after ≈: the same amount, converted by molar mass. Square brackets hold non-standard residues; d marks the D form. Peptide text beside a SMILES is read from it. d2Nal = N[C@H](Cc1ccc2ccccc2c1)C(=O)O

What was measured:
Type in all cases: functional
Rattus norvegicus [1] = organism: Rattus norvegicus; experiment: In vitro histamine releasing activity determined with peritoneal mast cells from male Sprague-Dawley rats.; settings: Mast cell, read-out: ED50 (the source's name)
Rattus norvegicus [2] = organism: Rattus norvegicus; experiment: Antiovulatory activity expressed as the percentage of rats blocked at 12 ug
Summary of the method: (§1)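 Female Sprague-Dawley rats dosed in a 40% propane-1,2-diol/0.9% saline vehicle in a standard antiovulatory assay. The read-out is ovulation block, reported as the percentage of n rats not ovulating at x μg of analogue.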

Rattus norvegicus [3] = organism: Rattus norvegicus; experiment: Antiovulatory activity expressed as the percentage of rats blocked at 50 ug; summary of the method: as §1
Rattus norvegicus [4] = organism: Rattus norvegicus; experiment: Antiovulatory activity expressed as the percentage of rats blocked at 0.5 ug; summary of the method: as §1
Rattus norvegicus [5] = organism: Rattus norvegicus; experiment: Antiovulatory activity expressed as the percentage of rats blocked at 6 ug; summary of the method: as §1

| SMILES | EC50 (Rattus norvegicus [1]) [µg/mL] | Rats blocked (Rattus norvegicus [2]) [%] | Rats blocked (Rattus norvegicus [3]) [%] | Rats blocked (Rattus norvegicus [4]) [%] | Rats blocked (Rattus norvegicus [5]) [%] |
| --- | --- | --- | --- | --- | --- |
| CC(=O)N[C@H](Cc1ccc2ccccc2c1)C(=O)N[C@H](Cc1ccccc1)C(=O)N[C@H](Cc1ccccc1)C(=O)N[C@@H](CO)CN(C(C)=O)[C@@H](Cc1ccc(O)cc1)C(=O)N[C@H](CCCN=C(N)N)C(=O)N[C@@H](Cc1ccccc1)C(=O)N[C@@H](CCCN=C(N)N)C(=O)N1CCC[C@H]1C(=O)N[C@H](C)C(=O)O | 0.45 (≈ 0.309 µM) | – | 0 | – | – |
| CC(=O)N[C@H](Cc1ccc2ccccc2c1)C(=O)N[C@H](Cc1ccccc1)C(=O)N[C@H](CN[C@@H](CO)C(=O)N[C@@H](Cc1ccc(O)cc1)C(=O)N[C@H](CCCN=C(N)N)C(=O)N[C@@H](Cc1ccccc1)C(=O)N[C@@H](CCCN=C(N)N)C(=O)N1CCC[C@H]1C(=O)N[C@H](C)C(=O)O)Cc1ccccc1 | 0.43 (≈ 0.304 µM) | – | 0 | – | – |
| CC(=O)N[C@H](Cc1ccc2ccccc2c1)C(=O)N[C@H](Cc1ccccc1)C(=O)N[C@H](Cc1ccccc1)C(=O)N[C@@H](CO)C(=O)N[C@@H](Cc1ccc(O)cc1)C(=O)N[C@H](CCCN=C(N)N)C(=O)N[C@@H](Cc1ccccc1)C(=O)N[C@@H](CCCN=C(N)N)C(=O)N1CCC[C@H]1C(=O)N[C@H](C)C(N)=O (Ac-[d2Nal][dF][dF]SY[dR]FRP[dA]-NH2) | 0.11 (≈ 0.077 µM) | – | – | 56 | – |
| CC(=O)N[C@H](Cc1ccc2ccccc2c1)C(=O)N[C@H](Cc1ccccc1)C(=O)N[C@H](Cc1ccccc1)C(=O)N[C@@H](CO)C(=O)N[C@@H](Cc1ccc(O)cc1)C(=O)N[C@H](CCCN=C(N)N)C(=O)N[C@@H](Cc1ccccc1)C(=O)N[C@@H](CCCN=C(N)N)C(=O)N1CCC[C@@H]1CN[C@H](C)C(=O)O | 0.21 (≈ 0.148 µM) | 92 | – | – | 44 |
| CCN(CC)[C@H](Cc1ccc2ccccc2c1)C(=O)N[C@H](Cc1ccccc1)C(=O)N[C@H](Cc1ccccc1)C(=O)N[C@@H](CO)C(=O)N[C@@H](Cc1ccc(O)cc1)C(=O)N[C@H](CCCN=C(N)N)C(=O)N[C@@H](Cc1ccccc1)C(=O)N[C@@H](CCCN=C(N)N)C(=O)N1CCC[C@H]1C(=O)N[C@H](C)C(=O)O | 0.45 (≈ 0.312 µM) | – | – | – | 0 |
| CC(=O)N[C@H](Cc1ccc2ccccc2c1)C(=O)N[C@H](Cc1ccccc1)C(=O)N[C@H](Cc1ccccc1)C(=O)N[C@@H](CO)C(=O)N[C@@H](Cc1ccc(O)cc1)CN(C(C)=O)[C@H](CCCN=C(N)N)C(=O)N[C@@H](Cc1ccccc1)C(=O)N[C@@H](CCCN=C(N)N)C(=O)N1CCC[C@H]1C(=O)N[C@H](C)C(=O)O | 4 (≈ 2.74 µM) | – | 0 | – | – |
| CCN[C@H](Cc1ccc2ccccc2c1)C(=O)N[C@H](Cc1ccccc1)C(=O)N[C@H](Cc1ccccc1)C(=O)N[C@@H](CO)C(=O)N[C@@H](Cc1ccc(O)cc1)C(=O)N[C@H](CCCN=C(N)N)C(=O)N[C@@H](Cc1ccccc1)C(=O)N[C@@H](CCCN=C(N)N)C(=O)N1CCC[C@H]1C(=O)N[C@H](C)C(=O)O | 0.34 (≈ 0.24 µM) | – | – | – | 17 |
| CC(=O)N[C@H](Cc1ccc2ccccc2c1)C(=O)N[C@H](Cc1ccccc1)C(=O)N[C@H](Cc1ccccc1)C(=O)N[C@@H](CO)C(=O)N[C@@H](Cc1ccc(O)cc1)C(=O)N[C@H](CCCN=C(N)N)C(=O)N[C@@H](Cc1ccccc1)C(=O)N[C@@H](CCCN=C(N)N)C(=O)N1CCC[C@@H]1CN(C(C)=O)[C@H](C)C(=O)O | 0.28 (≈ 0.192 µM) | 75 | 100 | – | – |

More lines, main results first:

| EC50 (Rattus norvegicus [1]) [µg/mL] | SMILES | Rats blocked (Rattus norvegicus [2]) [%] | Rats blocked (Rattus norvegicus [3]) [%] | Rats blocked (Rattus norvegicus [4]) [%] | Rats blocked (Rattus norvegicus [5]) [%] |
| --- | --- | --- | --- | --- | --- |
| 0.19 (≈ 0.134 µM) | CC(=O)N[C@H](Cc1ccc2ccccc2c1)C(=O)N[C@H](Cc1ccccc1)C(=O)N[C@H](Cc1ccccc1)C(=O)N[C@@H](CO)CN[C@@H](Cc1ccc(O)cc1)C(=O)N[C@H](CCCN=C(N)N)C(=O)N[C@@H](Cc1ccccc1)C(=O)N[C@@H](CCCN=C(N)N)C(=O)N1CCC[C@H]1C(=O)N[C@H](C)C(=O)O | 63 | – | – | – |
| 0.46 (≈ 0.325 µM) | CC(=O)N[C@H](Cc1ccc2ccccc2c1)C(=O)N[C@H](Cc1ccccc1)C(=O)N[C@H](Cc1ccccc1)C(=O)N[C@@H](CO)C(=O)N[C@@H](Cc1ccc(O)cc1)C(=O)N[C@H](CCCN=C(N)N)C(=O)N[C@H](CN[C@@H](CCCN=C(N)N)C(=O)N1CCC[C@H]1C(=O)N[C@H](C)C(=O)O)Cc1ccccc1 | – | 0 | – | – |
| 1.5 (≈ 1.06 µM) | CC(=O)N[C@H](CN[C@H](Cc1ccccc1)C(=O)N[C@H](Cc1ccccc1)C(=O)N[C@@H](CO)C(=O)N[C@@H](Cc1ccc(O)cc1)C(=O)N[C@H](CCCN=C(N)N)C(=O)N[C@@H](Cc1ccccc1)C(=O)N[C@@H](CCCN=C(N)N)C(=O)N1CCC[C@H]1C(=O)N[C@H](C)C(=O)O)Cc1ccc2ccccc2c1 | – | 0 | – | – |
| 1.5 (≈ 1.05 µM) | CC(=O)N[C@H](Cc1ccc2ccccc2c1)C(=O)N[C@H](Cc1ccccc1)C(=O)N[C@H](Cc1ccccc1)C(=O)N[C@@H](CO)C(=O)N[C@@H](Cc1ccc(O)cc1)C(=O)N[C@@H](CCCCN)CN(C(C)=O)[C@@H](Cc1ccccc1)C(=O)N[C@@H](CCCN=C(N)N)C(=O)N1CCC[C@H]1C(=O)N[C@H](C)C(=O)O | – | 33 | – | – |
| 1.9 (≈ 1.37 µM) | CC(=O)N[C@H](Cc1ccc2ccccc2c1)C(=O)N[C@H](Cc1ccccc1)C(=O)N[C@H](Cc1ccccc1)C(=O)N[C@@H](CO)C(=O)N[C@@H](Cc1ccc(O)cc1)C(=O)N[C@@H](CCCCN)CN[C@@H](Cc1ccccc1)C(=O)N[C@@H](CCCN=C(N)N)C(=O)N1CCC[C@H]1C(=O)N[C@H](C)C(=O)O | – | 60 | – | – |
| 1.5 (≈ 1.06 µM) | CC(=O)N[C@H](Cc1ccc2ccccc2c1)C(=O)N[C@H](Cc1ccccc1)C(=O)N[C@H](Cc1ccccc1)C(=O)N[C@@H](CO)C(=O)N[C@H](CN[C@H](CCCN=C(N)N)C(=O)N[C@@H](Cc1ccccc1)C(=O)N[C@@H](CCCN=C(N)N)C(=O)N1CCC[C@H]1C(=O)N[C@H](C)C(=O)O)Cc1ccc(O)cc1 | 100 | – | – | – |
| 0.35 (≈ 0.247 µM) | CC(=O)N[C@H](Cc1ccc2ccccc2c1)C(=O)N[C@H](CN[C@H](Cc1ccccc1)C(=O)N[C@@H](CO)C(=O)N[C@@H](Cc1ccc(O)cc1)C(=O)N[C@H](CCCN=C(N)N)C(=O)N[C@@H](Cc1ccccc1)C(=O)N[C@@H](CCCN=C(N)N)C(=O)N1CCC[C@H]1C(=O)N[C@H](C)C(=O)O)Cc1ccccc1 | – | 0 | – | – |
